{"data": "Experimental data of several laboratories", "target": "Serine/threonine-protein kinase D2 (PRKD2, Homo sapiens, UniProt Q9BZL6)", "Residues used in one study (Q9BZL6 1-878)": "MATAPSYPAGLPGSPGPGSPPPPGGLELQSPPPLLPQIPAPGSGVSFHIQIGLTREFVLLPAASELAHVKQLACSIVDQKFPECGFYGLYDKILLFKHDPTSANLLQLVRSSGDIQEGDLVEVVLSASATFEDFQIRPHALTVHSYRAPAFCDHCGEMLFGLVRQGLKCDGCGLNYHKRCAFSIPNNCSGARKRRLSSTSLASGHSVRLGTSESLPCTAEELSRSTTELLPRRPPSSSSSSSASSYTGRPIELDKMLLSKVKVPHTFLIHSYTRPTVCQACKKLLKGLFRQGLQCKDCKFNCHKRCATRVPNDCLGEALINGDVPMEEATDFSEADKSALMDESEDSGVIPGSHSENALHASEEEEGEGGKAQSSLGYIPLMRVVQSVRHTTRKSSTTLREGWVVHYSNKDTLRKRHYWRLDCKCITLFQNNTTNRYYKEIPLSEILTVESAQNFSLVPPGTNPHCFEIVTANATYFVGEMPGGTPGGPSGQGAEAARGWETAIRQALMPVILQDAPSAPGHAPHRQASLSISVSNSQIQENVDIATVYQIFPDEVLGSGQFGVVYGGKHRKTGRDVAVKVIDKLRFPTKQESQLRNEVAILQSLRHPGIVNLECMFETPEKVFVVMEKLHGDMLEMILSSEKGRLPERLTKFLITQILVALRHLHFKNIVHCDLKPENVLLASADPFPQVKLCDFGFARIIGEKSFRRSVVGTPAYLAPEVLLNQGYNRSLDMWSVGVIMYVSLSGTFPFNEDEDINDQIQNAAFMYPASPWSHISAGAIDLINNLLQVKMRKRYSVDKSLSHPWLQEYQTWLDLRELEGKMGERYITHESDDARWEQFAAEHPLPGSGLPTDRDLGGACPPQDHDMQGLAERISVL", "note": "Lines come from different studies, so protocols differ."}
{"SMILES": "C=CC(=O)N1CCC([C@@H]2CCNc3c(C(N)=O)c(-c4ccc(Oc5ccccc5)cc4)nn32)CC1", "test": "enzyme activity, inhibitor", "conditions": "1 µM", "measurement": "inhibition", "value": "3%"}
{"SMILES": "Cc1cc(O)c(-c2ccc([C@@H](C)CN(C)C)cc2)c2c1[nH]c(=O)c1sccc12", "test": "enzyme activity, inhibitor", "conditions": "0.1 µM", "measurement": "inhibition", "value": "-4.52%"}
{"SMILES": "C[C@H]1CC[C@H](n2c3cnccc3c3cnc(Nc4ccc5c(n4)CCN(C(=O)CO)C5)nc32)CC1", "test": "cell-free assay", "conditions": "1 µM", "measurement": "remaining signal", "value": "100%"}
{"SMILES": "CO[C@@H]1[C@H](N(C)C(=O)c2ccccc2)C[C@H]2O[C@]1(C)n1c3ccccc3c3c4c(c5c6ccccc6n2c5c31)C(=O)NC4", "test": "enzyme activity, inhibitor", "conditions": "1 µM", "measurement": "inhibition", "value": "18%"}
{"SMILES": "C1=C/COCc2cc(ccc2OCCN2CCCC2)Nc2nccc(n2)-c2cccc(c2)COC/1", "test": "binding", "conditions": "0.1 µM", "measurement": "remaining binding", "value": "100%"}
{"SMILES": "C#Cc1cc(-c2cc(Nc3nc(N[C@@H](C)c4ccc(F)cn4)ncc3Cl)n[nH]2)ccc1C=O", "test": "enzyme activity, inhibitor", "conditions": "0.2 µM", "measurement": "inhibition", "value": "5.36%"}
{"SMILES": "Cc1ccc(NC(=O)c2ccnc(C(F)(F)F)c2)cc1-c1cc(OCCO)nc(N2CCOCC2)c1", "test": "binding", "conditions": "1 µM", "measurement": "remaining binding", "value": "88%"}
{"SMILES": "CCCCC(=O)Nc1ccc(-c2ccc3ncn(CCC)c(=O)c3c2)cn1", "test": "binding, competition with immobilised ligand", "conditions": "0.5 µM", "measurement": "remaining binding", "value": "88%"}
{"SMILES": "COc1ccc2oc(-c3ccc4nc(N)oc4c3)c/c(=N\\c3ccccc3NC(=O)CCN)c2c1", "test": "binding", "conditions": "1 µM", "measurement": "remaining binding", "value": "94%"}
